Assay results from ChEMBL document CHEMBL5376013, “Design, synthesis and biological evaluation of novel morpholinopyrimidine-5-carbonitrile derivatives as dual PI3K/mTOR inhibitors” (RSC Med Chem, 2024).

Assays:
Format in all cases: functional
Conditions in all cases: read-out: GI
RPMI-8226 = assay: Antitumor activity against human RPMI-8226 cells assessed as growth inhibition at 10 uM relative to control
Procedure, shortened: (§1)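 After drug addition, plates were incubated 48 h at 37 °C under 5% CO2. Adherent cells were fixed with cold TCA (10% final, 60 min, 4 °C) and suspension cells with 16% final TCA. Staining used 0.4% SRB in 1% acetic acid, solubilized in 10 mM trizma, read at A515. Percent growth was calculated from time-zero, control and treated absorbances.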

SK-MEL-2 = assay: Antitumor activity against human SK-MEL-2 cells assessed as growth inhibition at 10 uM relative to control; procedure, shortened: as §1
DU-145 = assay: Antitumor activity against human DU-145 cells assessed as growth inhibition at 10 uM relative to control; procedure, shortened: as §1
MOLT-4 = assay: Antitumor activity against human MOLT-4 cells assessed as growth inhibition at 10 uM relative to control; procedure, shortened: as §1
HCT-116 = assay: Antitumor activity against human HCT-116 cells assessed as growth inhibition at 10 uM relative to control; procedure, shortened: as §1
OVCAR-3 = assay: Antitumor activity against human OVCAR-3 cells assessed as growth inhibition at 10 uM relative to control; procedure, shortened: as §1
SN12C = assay: Antitumor activity against human SN12C cells assessed as growth inhibition at 10 uM relative to control
Procedure, shortened: (§2)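 Drug exposure 48 h at 37 °C, 5% CO2. Adherent cells fixed with cold TCA (10% final), suspension cells with TCA (16% final). Stained with 0.4% SRB in 1% acetic acid, dissolved in 10 mM Tris, A515. Growth relative to time-zero and untreated control.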

SNB-19 = assay: Antitumor activity against human SNB-19 cells assessed as growth inhibition at 10 uM relative to control; procedure, shortened: as §2
HCT-15 = assay: Antitumor activity against human HCT-15 cells assessed as growth inhibition at 10 uM relative to control; procedure, shortened: as §1
UACC-257 = assay: Antitumor activity against human UACC-257 cells assessed as growth inhibition at 10 uM relative to control; procedure, shortened: as §2
CAKI-1 = assay: Antitumor activity against human CAKI-1 cells assessed as growth inhibition at 10 uM relative to control; procedure, shortened: as §1
UACC-62 = assay: Antitumor activity against human UACC-62 cells assessed as growth inhibition at 10 uM relative to control; procedure, shortened: as §2
MDA-MB-231 = assay: Antitumor activity against human MDA-MB-231 cells assessed as growth inhibition at 10 uM relative to control; procedure, shortened: as §1
U-251 = assay: Antitumor activity against human U-251 cells assessed as growth inhibition at 10 uM relative to control; procedure, shortened: as §2
K562 = assay: Antitumor activity against human K562 cells assessed as growth inhibition at 10 uM relative to control; procedure, shortened: as §1
786-0 = assay: Antitumor activity against human 786-0 cells assessed as growth inhibition at 10 uM relative to control; procedure, shortened: as §1
COLO 205 = assay: Antitumor activity against human COLO 205 cells assessed as growth inhibition at 10 uM relative to control; procedure, shortened: as §1
HOP-62 = assay: Antitumor activity against human HOP-62 cells assessed as growth inhibition at 10 uM relative to control; procedure, shortened: as §1
A549 = assay: Antitumor activity against human A549 cells assessed as growth inhibition at 10 uM relative to control; procedure, shortened: as §1
NCI/ADR-RES = assay: Antitumor activity against human NCI-ADR-RES cells assessed as growth inhibition at 10 uM relative to control; procedure, shortened: as §1
SK-MEL-5 = assay: Antitumor activity against human SK-MEL-5 cells assessed as growth inhibition at 10 uM relative to control; procedure, shortened: as §2
UO-31 = assay: Antitumor activity against human UO-31 cells assessed as growth inhibition at 10 uM relative to control; procedure, shortened: as §2
SF-539 = assay: Antitumor activity against human SF-539 cells assessed as growth inhibition at 10 uM relative to control; procedure, shortened: as §1
Malme-3M = assay: Antitumor activity against human Malme-3M cells assessed as growth inhibition at 10 uM relative to control; procedure, shortened: as §1
PC-3 = assay: Antitumor activity against human PC-3 cells assessed as growth inhibition at 10 uM relative to control; procedure, shortened: as §1
MCF7 = assay: Antitumor activity against human MCF7 cells assessed as growth inhibition at 10 uM relative to control; procedure, shortened: as §1
NCI-H23 = assay: Antitumor activity against human NCI-H23 cells assessed as growth inhibition at 10 uM relative to control; procedure, shortened: as §1
SK-OV-3 = assay: Antitumor activity against human SK-OV-3 cells assessed as growth inhibition at 10 uM relative to control; procedure, shortened: as §2
ACHN = assay: Antitumor activity against human ACHN cells assessed as growth inhibition at 10 uM relative to control; procedure, shortened: as §1
SR = assay: Antitumor activity against human SR cells assessed as growth inhibition at 10 uM relative to control; procedure, shortened: as §2
CCRF-CEM = assay: Antitumor activity against human CCRF-CEM cells assessed as growth inhibition at 10 uM relative to control; procedure, shortened: as §1
SK-MEL-28 = assay: Antitumor activity against human SK-MEL-28 cells assessed as growth inhibition at 10 uM relative to control; procedure, shortened: as §2
RXF 393 = assay: Antitumor activity against human RXF 393 cells assessed as growth inhibition at 10 uM relative to control; procedure, shortened: as §1
NCI-H226 = assay: Antitumor activity against human NCI-H226 cells assessed as growth inhibition at 10 uM relative to control; procedure, shortened: as §1
BT-549 = assay: Antitumor activity against human BT-549 cells assessed as growth inhibition at 10 uM relative to control; procedure, shortened: as §1
MDA-MB-468 = assay: Antitumor activity against human MDA-MB-468 cells assessed as growth inhibition at 10 uM relative to control; procedure, shortened: as §1
HT-29 = assay: Antitumor activity against human HT-29 cells assessed as growth inhibition at 10 uM relative to control; procedure, shortened: as §1
KM12 = assay: Antitumor activity against human KM12 cells assessed as growth inhibition at 10 uM relative to control; procedure, shortened: as §1
SNB-75 = assay: Antitumor activity against human SNB-75 cells assessed as growth inhibition at 10 uM relative to control; procedure, shortened: as §2
NCI-H522 = assay: Antitumor activity against human NCI-H522 cells assessed as growth inhibition at 10 uM relative to control; procedure, shortened: as §1
SF-268 = assay: Antitumor activity against human SF-268 cells assessed as growth inhibition at 10 uM relative to control; procedure, shortened: as §1
LOX IMVI = assay: Antitumor activity against human LOX IMVI cells assessed as growth inhibition at 10 uM relative to control; procedure, shortened: as §1
OVCAR-4 = assay: Antitumor activity against human OVCAR-4 cells assessed as growth inhibition at 10 uM relative to control; procedure, shortened: as §1
T47D = assay: Antitumor activity against human T47D cells assessed as growth inhibition at 10 uM relative to control; procedure, shortened: as §2
SW-620 = assay: Antitumor activity against human SW-620 cells assessed as growth inhibition at 10 uM relative to control; procedure, shortened: as §2
HOP-92 = assay: Antitumor activity against human HOP-92 cells assessed as growth inhibition at 10 uM relative to control; procedure, shortened: as §1

`N#Cc1c(-c2ccc(Cl)cc2)[nH]c(=S)[nH]c1=O` gave an inhibition of growth at 10 µM (RPMI-8226) of less than 1%, an inhibition of growth at 10 µM (SK-MEL-2) of less than 1% and an inhibition of growth at 10 µM (DU-145) of less than 1%. It also gave an inhibition of growth at 10 µM (MOLT-4) of less than 1%, an inhibition of growth at 10 µM (HCT-116) of less than 1% and an inhibition of growth at 10 µM (OVCAR-3) of less than 1%. It also gave an inhibition of growth at 10 µM (SN12C) of less than 1%, an inhibition of growth at 10 µM (SNB-19) of less than 1% and an inhibition of growth at 10 µM (HCT-15) of less than 1%. For the same molecule, the inhibition of growth at 10 µM (UACC-257) was less than 1%, the inhibition of growth at 10 µM (CAKI-1) was less than 1% and the inhibition of growth at 10 µM (UACC-62) was less than 1%. For the same molecule, the inhibition of growth at 10 µM (MDA-MB-231) was less than 1%, the inhibition of growth at 10 µM (U-251) was less than 1% and the inhibition of growth at 10 µM (K562) was less than 1%. For the same molecule, the inhibition of growth at 10 µM (786-0) was less than 1%, the inhibition of growth at 10 µM (COLO 205) was less than 1% and the inhibition of growth at 10 µM (HOP-62) was less than 1%. For the same molecule, the inhibition of growth at 10 µM (A549) was less than 1%, the inhibition of growth at 10 µM (NCI/ADR-RES) was less than 1% and the inhibition of growth at 10 µM (SK-MEL-5) was less than 1%. It also gave an inhibition of growth at 10 µM (UO-31) of 10.2%, an inhibition of growth at 10 µM (SF-539) of less than 1% and an inhibition of growth at 10 µM (Malme-3M) of less than 1%. The inhibition of growth at 10 µM (PC-3) was less than 1%, the inhibition of growth at 10 µM (MCF7) was less than 1% and the inhibition of growth at 10 µM (NCI-H23) was less than 1%. For the same molecule, the inhibition of growth at 10 µM (SK-OV-3) was less than 1%, the inhibition of growth at 10 µM (ACHN) was less than 1% and the inhibition of growth at 10 µM (SR) was less than 1%. It also gave an inhibition of growth at 10 µM (CCRF-CEM) of less than 1%, an inhibition of growth at 10 µM (SK-MEL-28) of less than 1% and an inhibition of growth at 10 µM (RXF 393) of less than 1%. For the same molecule, the inhibition of growth at 10 µM (NCI-H226) was less than 1%, the inhibition of growth at 10 µM (BT-549) was less than 1% and the inhibition of growth at 10 µM (MDA-MB-468) was less than 1%. It also gave an inhibition of growth at 10 µM (HT-29) of less than 1%, an inhibition of growth at 10 µM (KM12) of less than 1% and an inhibition of growth at 10 µM (SNB-75) of 14.7%. The inhibition of growth at 10 µM (NCI-H522) was less than 1%, the inhibition of growth at 10 µM (SF-268) was less than 1% and the inhibition of growth at 10 µM (LOX IMVI) was less than 1%. For the same molecule, the inhibition of growth at 10 µM (OVCAR-4) was less than 1%, the inhibition of growth at 10 µM (T47D) was less than 1% and the inhibition of growth at 10 µM (SW-620) was less than 1%. It also gave an inhibition of growth at 10 µM (HOP-92) of less than 1%.
